# Source: the M2OR odorant receptor database
# Biological target: T1, OR2M3 (Homo sapiens) (UniProt Q8NG83)
# T1 sequence (whole entry): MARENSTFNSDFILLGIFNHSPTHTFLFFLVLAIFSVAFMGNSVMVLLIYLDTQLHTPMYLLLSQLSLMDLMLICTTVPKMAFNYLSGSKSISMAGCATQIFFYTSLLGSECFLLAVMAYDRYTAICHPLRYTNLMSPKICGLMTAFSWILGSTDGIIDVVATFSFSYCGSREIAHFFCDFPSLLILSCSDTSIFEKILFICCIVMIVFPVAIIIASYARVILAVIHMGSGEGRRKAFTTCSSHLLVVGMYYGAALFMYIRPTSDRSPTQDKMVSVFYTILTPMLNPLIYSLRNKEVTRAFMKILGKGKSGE
# Conditions: stereoisomer not certain
# How it was run: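 Transient luciferase assays in mammalian cell lines were common, though methods varied by source. The values come from published papers and their supplementary material, with extra details from the original authors when needed. Responsive refers to a measured signal the original authors judged statistically different from baseline, and non-responsive (inactive) to the remainder.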
# 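Also: active if original authors judged signal statistically different from baseline.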
row,Compound,odorant receptor agonist call
1,Cc1c[nH]c2ccccc12,inactive
2,CCC(C)c1nccnc1OC (stereo not drawn),inactive
3,CCOC(C)OCC,inactive
4,CC1=CCC(C(C)(C)S)CC1 (stereo not drawn),inactive
5,CCC=O,inactive
6,CCCCCC1CCC(=O)O1 (stereo not drawn),inactive
7,CCCCCCCC1CCCC(=O)O1 (stereo not drawn),inactive
8,CC(=O)C(C)O (stereo not drawn),inactive
9,C=C1CCC2(C(C)C)CC12 (stereo not drawn),inactive
10,CC(=O)OCC=Cc1ccccc1,inactive
11,CC(S)C(C)CO (stereo not drawn),active
12,COCCC(C)(C)S,inactive
13,CCOC(=O)CC(C)C,inactive
14,C=Cc1ccc(O)c(OC)c1,inactive
15,CC(=O)c1ccc(C)cc1,inactive
16,CSCCC=O,inactive
17,CC=O,inactive
18,CCOC(=O)C(C)C,inactive
19,Cc1occc(=O)c1O,inactive

row,Compound,odorant receptor agonist call
1,CCCCCC1CCCC(=O)O1 (stereo not drawn),inactive
2,COC1=C(C)OC(C)C1=O (stereo not drawn),inactive
3,CCCCCCCCC1CCC(=O)O1 (stereo not drawn),inactive
4,CCOC(C)=O,inactive
5,CCC(=O)C1=NCCC1,inactive
6,CCCCCCCCCO,inactive
7,C=C(C)c1ccc(C)cc1,inactive
8,CCCCCC(=O)OCC,inactive
9,CCCSSCCC,inactive
10,CCO,inactive
11,CCCC(=O)OCC,inactive
12,SCc1cccs1,inactive
13,CCOC(=O)C(C)CC (stereo not drawn),inactive
14,CCOC(=O)C=Cc1ccccc1,inactive
15,CCCCC(=O)OCC,inactive
16,CCCCCCCCC=CC=O,inactive
17,CC(=O)OCCC(C)C,inactive
18,CCC(C)C(=O)OC (stereo not drawn),inactive
19,CCC=CCCC=CCO,inactive
